Only some compounds are listed: those with a hit (about 5.8% of all), similar ones and a draw of the others.
Pf Dd2 inh = P. falciparum Dd2 growth inhibition. SYBR Green, 72 h; hits give low values. activity change, % at 10 µM. actives 2.3% (n = 94,000). AID 1159554; in the data active = activity change below about -80%; inconclusive = no clear call, values can overlap the other calls
GASC1 inh = inhibitors of human demethylase GASC-1 KDM4C | Q9H3R0 | GST-KDM4C 2-372, H3K9me3 peptide, LANCE TR-FRET | inhibition, % at 12.5 µM | actives 0.15% (n = 96,000) | AID 720574;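 active = mean replicate inhibition above about 25%, with at least 55% of replicates also reaching it, limit read from the data, passing the limit was not always enough; inconclusive = only one of those two conditions met; inactive = neither condition met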
Target sequence (Q9H3R0 2-372 limits assumed): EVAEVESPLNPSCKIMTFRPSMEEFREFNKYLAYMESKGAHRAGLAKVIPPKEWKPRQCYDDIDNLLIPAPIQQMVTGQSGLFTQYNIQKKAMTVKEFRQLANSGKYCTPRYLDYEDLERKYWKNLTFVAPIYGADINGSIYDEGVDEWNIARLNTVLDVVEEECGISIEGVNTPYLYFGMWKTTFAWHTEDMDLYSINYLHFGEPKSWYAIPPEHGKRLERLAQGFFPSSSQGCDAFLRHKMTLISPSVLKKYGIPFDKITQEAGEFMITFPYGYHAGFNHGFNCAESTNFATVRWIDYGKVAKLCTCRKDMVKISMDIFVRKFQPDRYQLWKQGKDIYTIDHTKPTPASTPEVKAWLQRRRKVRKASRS
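Material: GST-tagged GASC-1 (JMJD2C) catalytic fragment, aa 2-372. Input: enzyme final amount 10 nM. Medium: HEPES buffer, pH 7.5, plus ascorbate. Reagent: H3K9me3 peptide substrate, Fe(II), 2-oxoglutarate. Doses: single dose. Times: reaction 30 min RT, detection step 1 h RT. Measured by: LANCE TR-FRET. Evaluation: Fall in 671/618 emission ratio as inhibition.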
IDH1 R132H inh = IDH1 R132H (human) inhibition | O75874 | AID 624101 | IDH1 R132H reductase, diaphorase/resazurin fluorescence, 60 min | inhibition, % at 10 µM | actives 0.18% (n = 70,000); in the data active = inhibition above about 34%; inconclusive = no clear call, values can overlap the other calls; inactive = below about 11%
Target sequence (O75874 whole entry R132H): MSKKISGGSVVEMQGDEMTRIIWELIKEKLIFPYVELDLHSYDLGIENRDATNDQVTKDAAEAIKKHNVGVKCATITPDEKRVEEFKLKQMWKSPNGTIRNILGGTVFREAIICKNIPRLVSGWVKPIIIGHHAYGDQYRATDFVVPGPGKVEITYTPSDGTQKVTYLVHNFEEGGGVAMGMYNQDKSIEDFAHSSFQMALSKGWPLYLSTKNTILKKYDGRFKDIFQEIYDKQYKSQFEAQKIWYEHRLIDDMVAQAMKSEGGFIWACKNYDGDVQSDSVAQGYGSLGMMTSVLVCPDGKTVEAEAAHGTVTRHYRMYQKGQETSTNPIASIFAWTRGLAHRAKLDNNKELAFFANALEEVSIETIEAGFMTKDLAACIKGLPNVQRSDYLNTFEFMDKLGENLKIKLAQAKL
T cruzi growth-1 = T. cruzi proliferation inhibition; T. cruzi beta-gal in NIH3T3, GalScreen luminescence, 90 h; inhibition, % at 8.34 µM; actives 5.9% (n = 77,000);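 active = mean inhibition above about 93%, with at least 55% of replicates each passing it, limit read from the data, passing the limit was not always enough; inconclusive = only one of those two conditions holds; inactive = neither condition holds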
T cruzi growth-2 = inhibitors of T. cruzi proliferation. shares compounds with T cruzi growth-1. T. cruzi beta-gal in NIH3T3, GalScreen luminescence, 90 h. inhibition, % at 8.35 µM. actives 72% (n = 5,600);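 active = mean replicate inhibition above about 95% and at least 55% of replicates individually reaching it, limit read from the data; inconclusive = only one of the two criteria is met; inactive = neither criterion is met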
T cruzi growth-3 = blocks T. cruzi growth in NIH3T3 host cells | shares compounds with T cruzi growth-1 | T. cruzi beta-gal in NIH3T3, GalScreen luminescence, 90 h | inhibition, % at 2.09 µM | actives 21% (n = 5,600) | AID 651740;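 active = mean inhibition above about 95%, with at least 55% of replicates also reaching it, limit read from the data; inconclusive = meets just one of the two conditions; inactive = meets neither condition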
NIH3T3 tox = NIH/3T3 (mouse) viability loss | AID 651742 | NIH/3T3 viability, CellTiter-Glo ATP luminescence, 90 h | cytotoxicity (signal decrease), % at 8.35 µM | shares compounds with T cruzi growth-1 | actives 14% (n = 5,600);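 active = mean signal decrease across replicates above about 35% based on untreated-well scatter, with enough replicates individually passing, limit read from the data; inconclusive = no rule stated though some were filed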
NIH3T3 tox 2 = NIH/3T3 (mouse) viability loss. actives 56% (n = 5,600). AID 651744. inhibition, % at 24.9 µM. NIH/3T3 viability, CellTiter-Glo ATP luminescence, 90 h. shares compounds with T cruzi growth-1;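 active = mean loss of cell viability signal at or above a set limit, and enough replicates individually reaching it; inconclusive = meets only the mean limit or only the replicate share; inactive = meets neither condition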
Each line names hits and unclear results; the compound was inactive in the other large screens (follow-up assays come after a bar, where shown).

Clc1ccc(COc2ccccc2CNc2ncn[nH]2)c(Cl)c1	none (no result: Pf Dd2 inh, GASC1 inh, T cruzi growth-1)
COc1cc2nc(SCC(N)=O)n3nc(CCn4c(C)nc5ccccc54)nc3c2cc1OC	none (no result: Pf Dd2 inh, GASC1 inh, T cruzi growth-1)
C[C@H](CO)N1C[C@H](C)[C@H](CN(C)Cc2ccccc2)Oc2ccc(NC(=O)Nc3cccc4ccccc34)cc2CC1=O	none (no result: IDH1 R132H inh)
COc1ccc(C#Cc2ccc3c(c2)[C@@H]2[C@@H](CCN2C(=O)C2CCCC2)[C@@H](CO)N3)cc1	Pf Dd2 inh inconclusive (no result: IDH1 R132H inh, T cruzi growth-1)
COc1ccc(OC)c(S(=O)(=O)N(C)CC(=O)Nc2ccc(F)cc2)c1	none (no result: Pf Dd2 inh, GASC1 inh, T cruzi growth-1)
O=C(C1CC1)N1CCCCN2[C@@H](CO)[C@H](c3ccc(-c4cccc(F)c4)cc3)[C@@H]2C1	T cruzi growth-1 inconclusive (no result: IDH1 R132H inh) | T cruzi growth-2 99.7 | T cruzi growth-3 inactive | NIH3T3 tox inactive | NIH3T3 tox 2 37.4
COc1ccc(NC(=O)N2CCCCN3[C@H](C2)[C@@H](c2ccc(C#Cc4ccccc4)cc2)[C@@H]3CO)cc1	T cruzi growth-1 inconclusive (no result: GASC1 inh, IDH1 R132H inh) | T cruzi growth-2 104 | T cruzi growth-3 119 | NIH3T3 tox 60 | NIH3T3 tox 2 104
O=S(=O)(c1cccs1)N1CCCCN2[C@H](CO)[C@H](c3ccc(C4=CCCCC4)cc3)[C@@H]2C1	T cruzi growth-1 118 (no result: GASC1 inh, IDH1 R132H inh) | T cruzi growth-2 101 | T cruzi growth-3 inactive | NIH3T3 tox inactive | NIH3T3 tox 2 51
C/C=C/c1ccc([C@H]2[C@@H](CO)N3CCCCN(S(=O)(=O)c4cccc(C)c4)C[C@@H]23)cc1	T cruzi growth-1 110.6 (no result: IDH1 R132H inh) | T cruzi growth-2 112.4 | T cruzi growth-3 inactive | NIH3T3 tox inactive | NIH3T3 tox 2 80.0
COc1ccc(-c2ccc3c(c2)[C@@H]2[C@@H](CCN2C(=O)C2CCCCC2)[C@@H](CO)N3C)cc1	T cruzi growth-1 99.0 (no result: IDH1 R132H inh) | T cruzi growth-2 inactive | T cruzi growth-3 108.4 | NIH3T3 tox inactive | NIH3T3 tox 2 106.1
CC(C)c1ccc(OCC(=O)Nc2cc(C(F)(F)F)ccc2N2CCOCC2)cc1	none (no result: Pf Dd2 inh, GASC1 inh, T cruzi growth-1)
C[C@@H]1CCCCO[C@@H](CN(C)S(=O)(=O)c2ccc(F)cc2)[C@@H](C)CN([C@H](C)CO)C(=O)c2cc(NS(=O)(=O)c3ccc(F)cc3)ccc2O1	none (no result: IDH1 R132H inh)
C/C=C/c1ccc2c(c1)O[C@@H](CN(C)Cc1ccc(F)cc1)[C@H](C)CN([C@H](C)CO)S2(=O)=O	T cruzi growth-1 119 | T cruzi growth-2 98 | T cruzi growth-3 110 | NIH3T3 tox 52 | NIH3T3 tox 2 105
N#C[C@@H]1[C@H](c2ccc(-c3cccc(F)c3)cc2)[C@H](CO)N1C(=O)NC1CCCC1	T cruzi growth-1 97.2 (no result: IDH1 R132H inh) | T cruzi growth-2 108.7 | T cruzi growth-3 103.7 | NIH3T3 tox inactive | NIH3T3 tox 2 inactive
C/C=C/c1ccc2c(c1)O[C@@H](CN(C)C(=O)c1ccccc1)[C@H](C)CN([C@@H](C)CO)S2(=O)=O	none (no result: T cruzi growth-1)
CO[C@H](CN(C)C(=O)Nc1ccc(C(F)(F)F)cc1)[C@H](C)CN(Cc1ccccc1Cl)[C@@H](C)CO	T cruzi growth-1 114.0 | T cruzi growth-2 101.1 | T cruzi growth-3 99.7 | NIH3T3 tox 50.0 | NIH3T3 tox 2 104.2
C[C@@H]1CCCCO[C@@H](CN(C)Cc2ccc(C(F)(F)F)cc2)[C@H](C)CN([C@H](C)CO)C(=O)c2cc(NS(=O)(=O)c3cccs3)ccc2O1	T cruzi growth-1 114 | T cruzi growth-2 98 | T cruzi growth-3 114 | NIH3T3 tox inactive | NIH3T3 tox 2 104
CS(=O)(=O)N(CC(=O)Nc1cccnc1)c1cccc(Br)c1	none (no result: Pf Dd2 inh, GASC1 inh, T cruzi growth-1)
Cc1ccccc1-c1ccc2c(c1)O[C@H](CN(C)Cc1ccncc1)[C@H](C)CN([C@@H](C)CO)S2(=O)=O	T cruzi growth-1 97 | T cruzi growth-2 107 | T cruzi growth-3 inactive | NIH3T3 tox 52 | NIH3T3 tox 2 inconclusive
COc1cccc(C#Cc2ccc3c(c2)O[C@H](CN(C)S(=O)(=O)c2ccccc2F)[C@H](C)CN([C@@H](C)CO)S3(=O)=O)c1	T cruzi growth-1 124.7 | T cruzi growth-2 108.8 | T cruzi growth-3 104.0 | NIH3T3 tox inactive | NIH3T3 tox 2 inactive
CC(C)C#Cc1ccc2c(c1)O[C@H](CN(C)Cc1ccccn1)[C@@H](C)CN([C@H](C)CO)S2(=O)=O	T cruzi growth-1 inconclusive (no result: GASC1 inh) | T cruzi growth-2 102 | T cruzi growth-3 inactive | NIH3T3 tox 65 | NIH3T3 tox 2 54
CN(C)CC(=O)Nc1ccc2c(c1)[C@@H]1C[C@H](CC(=O)N3CCc4ccccc4C3)O[C@H](CO)[C@@H]1O2	none
O=C(c1ccccc1F)N1CC[C@@H]2[C@H](CO)Nc3ccc(-c4ccccc4)cc3[C@@H]21	none (no result: IDH1 R132H inh)
COC(=O)c1ccccc1NC(=O)CSc1nnc(-c2cc3cccc(OC)c3o2)n1C	none (no result: Pf Dd2 inh, GASC1 inh, T cruzi growth-1)
C[C@@H]1CCCCO[C@H](CN(C)S(=O)(=O)c2ccc(Cl)cc2)[C@@H](C)CN([C@@H](C)CO)C(=O)c2cc(NC(=O)C3CCCCC3)ccc2O1	Pf Dd2 inh -81.4, T cruzi growth-1 108.1 | T cruzi growth-2 111.5 | T cruzi growth-3 inconclusive | NIH3T3 tox inactive | NIH3T3 tox 2 inactive
CN(C)C(=O)c1ccc(-c2ccc3c(c2)[C@@H]2[C@@H](CCN2C(=O)Cc2ccccn2)[C@H](CO)N3C)cc1	T cruzi growth-1 103.6 (no result: IDH1 R132H inh) | T cruzi growth-2 104.3 | T cruzi growth-3 inactive | NIH3T3 tox inactive | NIH3T3 tox 2 inactive
CCS(=O)(=O)N1CCCCN2[C@H](CO)[C@@H](c3ccc(-c4cccc(C#N)c4)cc3)[C@H]2C1	none (no result: IDH1 R132H inh)
C[C@H]1CCCCO[C@H](CN(C)Cc2ccc(C(F)(F)F)cc2)[C@@H](C)CN([C@@H](C)CO)C(=O)c2cc(NC(=O)Nc3cccc4ccccc34)ccc2O1	T cruzi growth-1 inconclusive (no result: IDH1 R132H inh) | T cruzi growth-2 97 | T cruzi growth-3 109 | NIH3T3 tox inactive | NIH3T3 tox 2 inactive
COc1cccc(C#Cc2ccc3c(c2)O[C@H](CN(C)S(=O)(=O)c2ccccc2F)[C@@H](C)CN([C@H](C)CO)S3(=O)=O)c1	T cruzi growth-1 127.1 | T cruzi growth-2 109.0 | T cruzi growth-3 114.8 | NIH3T3 tox inactive | NIH3T3 tox 2 41.5
Cc1c(NC(=O)COc2cc(Cl)c(Cl)cc2Cl)cccc1-c1nc2ccccc2o1	none (no result: Pf Dd2 inh, GASC1 inh, T cruzi growth-1)
Cc1ccc(S(=O)(=O)N(C)C[C@@H]2Oc3cc(-c4cccc(F)c4)ccc3S(=O)(=O)N([C@@H](C)CO)C[C@@H]2C)cc1	T cruzi growth-1 121.2 | T cruzi growth-2 100.5 | T cruzi growth-3 inconclusive | NIH3T3 tox inactive | NIH3T3 tox 2 36.7
